Measurements reported in ChEMBL document CHEMBL1255483, “Intra- and extracellular activities of dicloxacillin against Staphylococcus aureus in vivo and in vitro” (Antimicrob Agents Chemother, 2010).
Converted amounts (≈) assume the structure as drawn. The source made the active and inactive calls. No cut-off for these calls is given here.

Key:
[1] = Ratio of fCmax in NMRI mouse at 160 mg/kg administered every 3 hrs to MIC for Staphylococcus aureus E19977; format: functional
Procedure, shortened: (§1)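 Free Cmax/MIC was modelled, not measured. Single-dose subcutaneous plasma curves from NMRI mice were projected to the multiple-dose regimens. Free fraction came from a square-root fit of unbound fraction versus total concentration. Binding was measured by ultrafiltration of mouse plasma spiked with 10–400 mg/liter and held 1 h at 37°C. MIC was for strain E19977.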

[2] = Ratio of fCmax in NMRI mouse at 120 mg/kg administered every 3 hrs to MIC for Staphylococcus aureus E19977; format: functional; procedure, shortened: as §1
[3] = fT>MIC in Staphylococcus aureus E19977 infected NMRI mouse at 120 mg/kg administered every 6 hrs; format: functional
Procedure, shortened: (§2)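 Calculated percentage of 24 h at steady state that free plasma DCX exceeds the strain MIC (microdilution, pH 7.4). Concentrations were simulated from single subcutaneous dose plasma curves in NMRI mice (S. lutea bioassay), adjusted with a square-root model of concentration-dependent free fraction from ultrafiltration. The regimen was dosed subcutaneously in mice infected intraperitoneally with 10^7.4 CFU, and peritoneal CFU were read after 24 h of therapy.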

[4] = Ratio of fCmax in NMRI mouse at 200 mg/kg administered every 4 hrs to MIC for Staphylococcus aureus E19977; format: functional; procedure, shortened: as §1
[5] = Half-life in NMRI mouse at 120 mg/kg, sc; format: ADME, organism-based; parameters: dose 120 mg/kg, route subcutaneous; details: in vivo
Procedure, shortened: (§3)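 Single subcutaneous DCX doses given to NMRI mice. Blood was collected into EDTA tubes, and plasma drug was assayed by microbiological bioassay with S. lutea ATCC 9391 (detection limit 1.5 mg/liter, linear to 100 mg/liter). Values came from noncompartmental analysis. Terminal half-life was fitted monoexponentially to the last four time points. AUC24 combined the trapezoidal rule over mean points with exact integration of the fitted curve extrapolated to 24 h.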

[6] = AUC (24 hrs) in NMRI mouse at 60 mg/kg, sc; format: ADME, organism-based; parameters: time < 24 hr, dose 60 mg/kg, route subcutaneous; details: plasma; procedure, shortened: as §3
[7] = Ratio of fCmax in NMRI mouse at 240 mg/kg administered every 6 hrs to MIC for Staphylococcus aureus E19977; format: functional; procedure, shortened: as §1
[8] = Ratio of fAUC (24 hrs) in NMRI mouse at 120 mg/kg administered every 3 hrs to MIC for Staphylococcus aureus E19977; format: functional
Procedure, shortened: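 Free-drug AUC24/MIC was modelled for repeated subcutaneous regimens. Single-dose NMRI plasma concentration-time curves were combined with the best-fitting square-root expression for the concentration-dependent free fraction. The result was divided by the E19977 MIC.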

Staphylococcus aureus [9] = assay: Bactericidal activity against Staphylococcus aureus ATCC 25923 assessed as log change in bacterial count after 24 hrs; format: functional
Procedure, shortened: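 Extracellular broth time- and concentration-kill test. The inoculum was ~10⁶ CFU/ml, exposed to a wide range of DCX concentrations, with CFU counted after 5 and 24 h. The read-out was Δlog CFU/ml versus time zero (mean ± SD, n = 3). A sigmoidal fit with slope 1 gave Emax and EC50. Cstatic was read by graphical interpolation as the concentration giving no change from the inoculum.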

[10] = Ratio of fAUC (24 hrs) in NMRI mouse at 200 mg/kg administered every 6 hrs to MIC for Staphylococcus aureus E19977; format: functional
Procedure, shortened: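 Modeled free AUC over 24 h divided by the MIC, not measured directly. Single subcutaneous DCX doses were given to NMRI mice, and plasma was assayed by S. lutea bioassay. Noncompartmental analysis used trapezoidal mean points plus a fitted monoexponential extrapolated to 24 h. Free fraction came from a square-root fit to plasma ultrafiltration binding (10–400 mg/liter spike, 1 h, 37°C). The MIC was measured by broth microdilution at pH 7.4.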

Staphylococcus aureus [11] = assay: Bacteriostatic activity against Staphylococcus aureus E19977 infected in human THP-1 cells at 100 times MIC after 5 hrs; format: functional, organism-based
Procedure, shortened: (§4)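 Human THP-1 macrophages were infected with opsonized S. aureus at 4 bacteria per macrophage for 45 min. Non-phagocytized bacteria were removed by washing and a brief incubation in PBS with gentamicin 50 mg/liter. Cells were then incubated up to 24 h with DCX over a wide range of extracellular concentrations. The read-out was Δlog CFU per mg cell protein versus time zero (n = 3), with sigmoidal fitting and Cstatic by interpolation.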

THP-1 = assay: Cytotoxicity against human THP1 cells at 500 mg/L after 24 hrs by trypan blue exclusion method; format: cell-based; details: thp-1, 24 h
Procedure, shortened: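 THP-1 macrophage viability was checked by trypan blue exclusion after 24 h of exposure to DCX at concentrations up to 500 mg/liter.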

Mus musculus [12] = organism: Mus musculus; assay: Protein binding in NMRI mouse infected with Staphylococcus aureus E19977 at 90 mg/l by ultrafiltration; format: ADME, organism-based; details: in vivo
Procedure, shortened: (§5)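 Plasma binding was measured by ultrafiltration. EDTA blood from healthy mice, or from NMRI mice infected intraperitoneally for 6 h with E19977, was spiked with DCX at 10–400 mg/liter, with PBS controls. Samples were held 1 h at 37°C, then centrifuged through 30-kDa filters at 3,000 × g for 8 min at 37°C. Total and filtrate drug were measured by S. lutea bioassay.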

Mus musculus [13] = organism: Mus musculus; assay: Protein binding in NMRI mouse infected with Staphylococcus aureus E19977 at 10 mg/l by ultrafiltration; format: ADME, organism-based; details: in vivo; procedure, shortened: as §5
Staphylococcus aureus [14] = assay: Antimicrobial activity against Staphylococcus aureus ATCC 25923 by broth microdilution method at pH 7.4
[15] = Ratio of fCmax in NMRI mouse at 80 mg/kg administered every 8 hrs to MIC for Staphylococcus aureus E19977; format: functional; procedure, shortened: as §1
Staphylococcus aureus [16] = assay: Bactericidal activity against Staphylococcus aureus E19977 assessed as log reduction in bacterial count at 10 times MIC after 5 hrs by time-kill assay; format: functional
Procedure, shortened: (§6)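 Broth time-kill: MSSA at 10⁶ CFU/ml exposed to a wide range of dicloxacillin concentrations. CFU counted after 5 and 24 h and expressed as change in log₁₀ CFU/ml from time zero. Multiples refer to the MIC by CLSI microdilution at pH 7.4. n = 3.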

Staphylococcus aureus [17] = assay: Antimicrobial activity against Staphylococcus aureus E19977 by broth microdilution method at pH 5.4
Staphylococcus aureus [18] = assay: Bacteriostatic activity against Staphylococcus aureus ATCC 25923 infected in human THP-1 cells at MIC after 24 hrs; format: functional, organism-based; procedure, shortened: as §4
[19] = fT>MIC in Staphylococcus aureus E19977 infected NMRI mouse at 76 mg/kg administered every 2 hrs; format: functional; procedure, shortened: as §2
Mus musculus [20] = organism: Mus musculus; assay: Protein binding in NMRI mouse at 30 mg/l by ultrafiltration; format: ADME, organism-based; details: in vivo; procedure, shortened: as §5
Mus musculus [21] = organism: Mus musculus; assay: Protein binding in NMRI mouse at 10 mg/l by ultrafiltration; format: ADME, organism-based; details: in vivo; procedure, shortened: as §5
Staphylococcus aureus [22] = assay: Bactericidal activity against Staphylococcus aureus E19977 infected in human THP-1 cells assessed as log change in bacterial count after 24 hrs; format: functional; procedure, shortened: as §4
Staphylococcus aureus [23] = assay: Bactericidal activity against Staphylococcus aureus E19977 assessed as log reduction in bacterial count at 100 times MIC after 5 hrs by time-kill assay; format: functional; procedure, shortened: as §6
[24] = Half-life in NMRI mouse at 60 mg/kg, sc; format: ADME, organism-based; parameters: dose 60 mg/kg, route subcutaneous; details: in vivo; procedure, shortened: as §3
Mus musculus [25] = organism: Mus musculus; assay: Protein binding in NMRI mouse at 180 mg/l by ultrafiltration; format: ADME, organism-based; details: in vivo; procedure, shortened: as §5

fT>MIC [3]: 37.78% | half-life [5]: 22 min | AUC at 24 h [6]: 70400 ng·h/mL | fAUC/MIC [8]: 350.73 h | fAUC/MIC [10]: 411.61 h | Activity (Mus musculus [12]): 85.6% | Activity (Mus musculus [13]): 93.6% | MIC (Staphylococcus aureus [14]): 0.125 µg/mL (≈ 0.266 µM) | MIC (Staphylococcus aureus [17]): 0.125 µg/mL (≈ 0.266 µM) | fT>MIC [19]: 100% | Activity (Mus musculus [20]): 91.5% | Activity (Mus musculus [21]): 93.9% | half-life [24]: 25 min | Activity (Mus musculus [25]): 87.2%
SMILES: Cc1onc(-c2c(Cl)cccc2Cl)c1C(=O)N[C@@H]1C(=O)N2[C@@H]1SC(C)(C)[C@@H]2C(=O)O [DICLOXACILLIN]
Ratio [1]: 81.58 | Ratio [2]: 61.6 | Ratio [4]: 101.92 | Ratio [7]: 136.18 | Emax (Staphylococcus aureus [9]): -3.19 deltalog10CFU/ml | Activity (Staphylococcus aureus [11]): Active | Activity (THP-1): Non-toxic | Ratio [15]: 30.64 | FC (Staphylococcus aureus [16]): <1 | Activity (Staphylococcus aureus [18]): Active | Emax (Staphylococcus aureus [22]): -1.01 deltalog10CFU/ml | FC (Staphylococcus aureus [23]): <1
